The list is not random: actives were taken first. Their share in the collection is about 2.5%.
SENP6 block – SENP6 protease inhibition; Q9GZR1; actives 1.8% (n = 330,000); Recombinant SENP6 catalytic domain, aminoluciferin luminescence; inhibition, % at 10 µM; AID 2599;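 active means inhibition above about 50% at the single tested dose, limit read from the data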;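 further: plate controls were DMSO wells with enzyme for no effect and DMSO wells lacking enzyme for full effect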
Target sequence (Q9GZR1 628-1112 limits assumed): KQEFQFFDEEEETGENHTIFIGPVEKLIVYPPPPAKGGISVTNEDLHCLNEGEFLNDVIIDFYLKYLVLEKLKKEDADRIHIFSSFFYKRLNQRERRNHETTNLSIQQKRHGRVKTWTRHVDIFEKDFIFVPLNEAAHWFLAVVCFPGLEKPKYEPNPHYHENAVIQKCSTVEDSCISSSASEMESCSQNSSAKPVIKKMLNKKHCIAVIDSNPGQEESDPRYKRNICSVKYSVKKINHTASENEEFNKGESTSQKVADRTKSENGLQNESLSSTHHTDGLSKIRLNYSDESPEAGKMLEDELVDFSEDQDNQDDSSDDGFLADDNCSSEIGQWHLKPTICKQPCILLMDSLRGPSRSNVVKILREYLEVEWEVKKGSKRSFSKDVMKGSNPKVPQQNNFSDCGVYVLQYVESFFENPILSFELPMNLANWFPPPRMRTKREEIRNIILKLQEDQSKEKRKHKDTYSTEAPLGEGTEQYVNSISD
SENP1 FRET inh – SENP1 (human) catalytic domain inhibition. inhibition, % at 10 µM. recombinant SENP1 catalytic domain, CyPet-SUMO1-YPet FRET cleavage. actives 0.21% (n = 360,000). Q9P0U3. AID 624204;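 active means inhibition at least 30% at 10 µM, raw YFP signal under a set limit, fluorescence ratio 0.5 to 1.5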;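 further: 0% = enzyme with DMSO and 100% = no enzyme wells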
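Compound: 10 µM single point, 0.5% DMSO; Test system: hSENP1 catalytic domain, recombinant; Timing: 50 min reaction at room temperature; Technique: FRET, CFP and YFP emission; Control set: no-enzyme wells low, DMSO-plus-enzyme wells high control.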
SENP8 block-1 – inhibitors of human SENP8 protease | Q96LD8 | recombinant SENP8, Nedd8 substrate fluorescence | inhibition, % at 20 µM | actives 0.64% (n = 360,000); in the data active means inhibition mostly above about 40%, no sharp cut-off; inactive means mostly below about 27%
SENP8 block-2 – inhibitors of human SENP8 protease. actives 1.2% (n = 330,000). Q96LD8. inhibition, % at 10 µM. AID 2540. purified SENP8, Z-RLRGG-aminoluciferin cleavage, luminescence; in the data active means inhibition above about 50%
SENP7 inh – inhibitors of human SENP7 protease. inhibition, % at 5 µM. recombinant SENP7, Z-RLRGG-aminoluciferin luminescence, 40 min. actives 1.5% (n = 330,000). Q9BQF6;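 active means inhibition above about 50% at the single test dose, limit read from the data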;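 further: plate controls were DMSO with enzyme for no effect and no enzyme buffer wells for full effect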
SENP8 confirm – human SENP8 inhibition, confirmed; shares compounds with SENP7 inh; Recombinant SENP8, Z-RLRGG-aminoluciferin luminescence, 60 min; inhibition, % at 12.5 µM; actives 40% (n = 6,200);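 active means mean inhibition across replicates above about 50%, limit read from the data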
SENP6 confirm – confirmation of human SENP6 protease inhibitors; shares compounds with SENP7 inh; actives 58% (n = 6,200); recombinant SENP6, Z-RLRGG-aminoluciferin luminescence; inhibition, % at 12.5 µM
SENP7 confirm – confirmation of human SENP7 protease inhibitors; shares compounds with SENP7 inh; recombinant SENP7, Z-RLRGG-aminoluciferin luminescence, 40 min; inhibition, % at 12.5 µM; actives 69% (n = 6,200); AID 488917
Casp3 SENP sel – selectivity test for SENP inhibitors: human caspase-3 inhibition; shares compounds with SENP7 inh; actives 60% (n = 6,200); inhibition, % at 12.5 µM; purified caspase-3, Z-DEVD-aminoluciferin luminescence, 60 min;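 active means mean inhibition above about 50%, limit read from the data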;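 further: plate controls were enzyme with DMSO for no effect and wells without caspase-3 for full effect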
Target sequence (P42574 28-227 limits assumed): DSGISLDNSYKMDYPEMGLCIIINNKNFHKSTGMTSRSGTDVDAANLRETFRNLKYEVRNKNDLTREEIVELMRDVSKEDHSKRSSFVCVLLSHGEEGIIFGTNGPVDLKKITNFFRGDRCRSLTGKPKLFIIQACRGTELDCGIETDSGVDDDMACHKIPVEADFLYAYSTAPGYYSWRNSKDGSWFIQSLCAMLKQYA
Luc interf – interferes with luciferase luminescence in SENP counter-screen; inhibition, % at 12.5 µM; actives 39% (n = 6,200); shares compounds with SENP7 inh; Pre-incubated SENP8/Z-RLRGG-aminoluciferin, luciferase luminescence interference;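 active means mean inhibition above about 50% when retested at one dose, limit read from the data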;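 further: plate controls were DMSO wells with completed reaction for no effect and substrate without enzyme for full effect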
Starred values were filed as active, the others as inactive; i = inactive; nt = no result given.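 How the source made its calls, unless noted: active means mean inhibition above about 50% in the one-dose retest (limit read from the data); inactive means the rest.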

SMILES | SENP6 block | SENP1 FRET inh | SENP8 block-1 | SENP8 block-2 | SENP7 inh | SENP8 confirm | SENP6 confirm | SENP7 confirm | Casp3 SENP sel | Luc interf
N#Cc1ccsc1NC(=O)CSc1nnnn1-c1ccc(O)cc1 | 51.8* | -10.4 | 9.9 | 34.7 | 18.1 | 33.3 | 25.3 | 61.1* | 33.9 | 32.8
Cc1c(-c2ccc(Br)cc2)nc2ccccn12 | 95.6* | 0.5 | -336.9 | 87.9* | 89.9* | -20.4 | 88.5* | 99.6* | 88.0* | 88.6*
CC1(C2CC2)NC(=O)N(CC(=O)Nc2ccc(OC(F)F)cc2)C1=O (centres undefined) | nt | 3.1 | 13.1 | nt | nt | nt | nt | nt | nt | nt
CC(=O)Nc1ccc(OCc2ccc3c(c2)OCO3)cc1 | 82.4* | 1.8 | 15.6 | 67.6* | 84.7* | 74.9* | 74.1* | 93.4* | 87.8* | 51.3*
COc1ccc(-c2cc(C(=O)Nc3cccc(Cl)c3)no2)cc1 | 14.9 | 0.1 | 8.5 | 17.8 | 77.9* | -20.6 | -12.2 | -3.6 | 11.3 | -5.1
COc1ccc(/C=C/c2nc(-c3ccccc3O)n[nH]2)cc1OC | 67.1* | 1.5 | -117.1 | -3.6 | 43.0 | 65.4* | 62.9* | 85.2* | 19.4 | 48.3
O=C(O)CCNc1cc(N2CCN(C(=O)c3ccco3)CC2)c2noc3c2c1C(=O)c1ccccc1-3 | 50.9* | 99.1 | 70.1* | 36.2 | 34.7 | nt | nt | nt | nt | nt
Cc1onc(-c2ccccc2Cl)c1C(=O)NCc1cccnc1 | -8.7 | 5.5 | 16.4 | -4.0 | -11.4 | nt | nt | nt | nt | nt
CCc1nc2c(OCCn3cccc3)cccn2c1N(C)C(=O)c1ccc(C)cc1 | nt | -2.9 | 20.8 | nt | nt | nt | nt | nt | nt | nt
N/C(=N\OC(=O)c1ccc(Cl)cc1Cl)c1ccc(Cl)cc1 | 61.7* | 1.9 | 18.1 | 36.7 | 54.2* | 13.1 | 34.7 | 69.1* | 47.7 | 36.3
CCOc1ccc(C(=O)COC(=O)c2cc(=O)[nH]c3ccccc23)cc1 | -3.2 | -37.7 | -205.9 | -16.8 | 52.9* | -8.8 | -9.0 | -5.2 | 6.7 | 1.5
Cc1cc(NS(=O)(=O)c2ccc(NC(=O)/C=C/c3c(F)cccc3Cl)cc2)no1 | 2.0 | 0.6 | 3.5 | -4.1 | -0.3 | nt | nt | nt | nt | nt
O=C(N/N=C/c1ccccc1Cl)c1nc2ccc([N+](=O)[O-])cc2c(=O)[nH]1 | 57.2* | -34.4 | -50.3 | 74.9* | 46.1 | 46.6 | 52.8* | 47.9 | 50.4* | 44.7
Cc1cc(C)c2c(N)c(C(=O)NN3CC(=O)N(c4ccccc4)CC3=O)sc2n1 | -15.6 | -34.5 | -475.0 | 1.1 | -7.2 | nt | nt | nt | nt | nt
Oc1c(/C=N/Nc2cccc3cccnc23)ccc2ccccc12 | 52.4* | -26.0 | -97.9 | 36.8 | 14.7 | 20.0 | 13.1 | 12.4 | 9.7 | 5.4
COc1ccc(NC(=O)c2cnn(-c3ccccc3)c2C)cc1OC | 52.1* | -2.5 | 14.4 | 29.3 | 40.7 | 25.3 | 24.8 | 64.1* | 63.3* | 46.2
O=c1[nH]c(/C=C/c2ccc(Br)cc2)nc2ccccc12 | 21.9 | 2.6 | -242.2 | 31.2 | 89.3* | 17.7 | 21.0 | 15.0 | 21.2 | -2.1
Cc1cccc(N=Nc2c(C)c(C#N)c(O)[nH]c2=O)c1 | 18.3 | 16.0 | 24.4 | 36.5 | 46.9 | nt | nt | nt | nt | nt
COc1ccc(NC(=O)c2sccc2C)cn1 | 30.6 | 0.3 | 7.0 | 22.4 | 26.7 | nt | nt | nt | nt | nt
COc1ccc(-n2nc3ccc(NS(C)(=O)=O)cc3n2)cc1Cl | 71.5* | -14.6 | i | 51.2* | 74.0* | -7.2 | 39.4 | 74.6* | 55.2* | -1.8
O=C(CSc1nc2[nH]ncc2c(=O)[nH]1)Nc1cc(C(F)(F)F)ccc1Cl | nt | 0.4 | 6.2 | nt | nt | nt | nt | nt | nt | nt
Cc1ccc(-c2ccc(CCC(=O)O)o2)cc1 | 57.7* | -0.4 | -1.1 | 19.1 | 25.1 | 73.8* | 70.1* | 85.5* | 61.0* | 75.7*
COc1ccc(OCC(=O)Nc2cc(NC(=O)c3ccco3)ccc2OC)cc1 | -9.7 | 1.3 | 21.7 | -8.1 | 5.3 | nt | nt | nt | nt | nt
CCc1ccc([C@@H]2C[C@H]3CN(Cc4ccccc4OC)C(=O)[C@]34CCCN24)cc1 | -1.6 | 2.0 | 14.2 | 2.9 | 4.2 | nt | nt | nt | nt | nt
CCC(COC)Oc1cc(NCc2ccccc2)c2ncn(C(C)C)c2c1 (centres undefined) | 83.7* | -60.0 | 10.9 | 76.8* | 73.1* | 41.6 | 71.1* | 22.7 | 4.8 | -3.3
SMILES | SENP6 block | SENP1 FRET inh | SENP8 block-1 | SENP8 block-2 | SENP7 inh | SENP8 confirm | SENP6 confirm | SENP7 confirm | Casp3 SENP sel | Luc interf
COc1ccc(-c2nc3ccc(C)cn3c2NCc2ccc3c(c2)OCO3)cc1 | -1.6 | -11.7 | -351.3 | -11.7 | -4.4 | nt | nt | nt | nt | nt
CCCCc1ccc(S(=O)(=O)Nc2nnc(C)s2)cc1 | -16.3 | 1.0 | 5.1 | -9.1 | -7.2 | nt | nt | nt | nt | nt
CCc1cc(-c2nnn(CCC3COCCO3)c2C(C)(C)O)ccc1-c1cn(CCc2c[nH]c3ccccc23)nn1 (centres undefined) | nt | 0.9 | 8.3 | nt | nt | nt | nt | nt | nt | nt
COc1ccccc1Cc1c(-c2ccc(C#N)cc2)nc2c3ccccc3ccn12 | nt | -6.1 | -375.5 | nt | nt | nt | nt | nt | nt | nt
FC(F)Oc1ccc(NC(=S)N2CCc3ccccc32)cc1 | 50.2* | 1.1 | 6.4 | 23.0 | 11.0 | 2.1 | -7.2 | 22.9 | 7.7 | 9.2
CCOc1cccc(C(=O)Nc2ccc3c(c2)OCCO3)c1 | 69.1* | 1.1 | 15.0 | 41.8 | 64.6* | 66.2* | 63.1* | 89.2* | 77.0* | 69.0*
Cc1ccc(S(=O)(=O)N[C@H](C(=O)N2CCC(C(=O)NCC(=O)O)CC2)C(C)C)cc1 | -9.1 | 0.6 | 18.2 | -13.3 | -2.7 | nt | nt | nt | nt | nt
COc1cc(OC)c(C(=O)Oc2ccc3c(c2)OCO3)cc1OC | 8.0 | 0.6 | 14.4 | 3.8 | 9.2 | nt | nt | nt | nt | nt
Cc1ccc(NC(=O)C2(C)CCN2C2Cc3ccccc3C2)cc1 (centres undefined) | nt | -3.0 | 7.4 | nt | nt | nt | nt | nt | nt | nt
CC(C)(C)c1ccc(C(=O)O/N=C(\N)c2ccccn2)cc1 | 96.8* | 0.6 | 14.1 | 93.6* | 97.9* | 85.8* | 97.6* | 102.0* | 95.3* | 76.5*
O=C1NC(=O)/C(=C\c2ccc(OCc3cccc(C(=O)O)c3)c(Cl)c2)N1 | 95.0* | -0.3 | -179.4 | 90.5* | 77.4* | -15.7 | 92.9* | 100.8* | 29.8 | 70.7*
O=C(Nc1nc2cc3c(cc2s1)OCCO3)c1ccco1 | 96.9* | -1.6 | -465.3 | 96.3* | 100.4* | 96.7* | 97.8* | 102.0* | 97.1* | 96.5*
O=c1c2ccccc2nc2oc3ccccc3n12 | 88.2* | 1.5 | -24.9 | 74.1* | 80.1* | 44.2 | 47.7 | 69.8* | 82.5* | 15.6
C=CCNc1nc2cc(-c3ccccc3C)sc2c(=O)n1C | nt | 1.6 | -47.6 | nt | nt | nt | nt | nt | nt | nt
Cc1cccc2nc(-c3cccnc3)c(NCCC(C)C)n12 | -10.8 | -7.6 | -435.1 | 2.5 | 3.5 | nt | nt | nt | nt | nt
OC1(c2ccc(Cl)cc2)CCN(Cc2nc(-c3cnccn3)no2)CC1 | -4.7 | -0.6 | -1.2 | 5.1 | -0.7 | nt | nt | nt | nt | nt
